Test results taken from ChEMBL document CHEMBL3861983, “Synthesis and biological evaluation of the codrug of Leonurine and Aspirin as cardioprotective agents” (Bioorg Med Chem Lett, 2016).
Active and inactive are the calls of the source.

Key:
Assay type in all cases: functional, cell-based
H9c2 [1] = test: Cardioprotective activity against hypoxia-induced cytotoxicity in rat H9c2 cells assessed as increase in cell viability at 0.1 to 100 uM preincubated for 8 hrs followed by H2O2 addition for 2 hrs by MTT assay
Procedure, shortened: (§1)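 H9c2 cells were pretreated with compound for 8 h, then exposed to H2O2 (40 mM) in culture medium for 2 h. Viability was read by MTT at 0.1, 1, 10 and 100 μM, relative to untreated control and H2O2-only model groups. Values are mean ± SEM of more than three independent experiments.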

H9c2 [2] = test: Cardioprotective activity against hypoxia-induced cytotoxicity in rat H9c2 cells assessed as increase in cell viability at 0.1 uM preincubated for 8 hrs followed by H2O2 addition for 2 hrs by MTT assay; procedure, shortened: as §1
[3] = Cardioprotective activity against hypoxia-induced oxidative stress in rat H9c2 cells assessed as antioxidant activity by measuring reduction in LDH leakage in supernatant at 0.1 uM preincubated for 8 hrs followed by H2O2 addition for 2 hrs by spectrophotometry
Procedure, shortened: (§2)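 H9c2 cells were pretreated with compound for 8 h, then given H2O2 (40 mM) in medium for 2 h. Measured read-outs were LDH leakage into the culture supernatant, MDA level, and SOD and catalase activities. Values are mean ± SEM of more than three independent experiments, versus model and control groups.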

[4] = Cardioprotective activity against hypoxia-induced oxidative stress in rat H9c2 cells assessed as antioxidant activity by measuring reduction in MDA levels at 0.1 uM preincubated for 8 hrs followed by H2O2 addition for 2 hrs by spectrophotometry; procedure, shortened: as §2
[5] = Cardioprotective activity against hypoxia-induced oxidative stress in rat H9c2 cells assessed as antioxidant activity by measuring increase in SOD activity at 0.1 uM preincubated for 8 hrs followed by H2O2 addition for 2 hrs by spectrophotometry; procedure, shortened: as §2
[6] = Cardioprotective activity against hypoxia-induced oxidative stress in rat H9c2 cells assessed as antioxidant activity by measuring increase in catalase activity at 0.1 uM preincubated for 8 hrs followed by H2O2 addition for 2 hrs by spectrophotometry; procedure, shortened: as §2
[7] = Cardioprotective activity against hypoxia-induced apoptosis in rat H9c2 cells assessed as reduction in Bax expression at 0.1 uM preincubated for 8 hrs followed by H2O2 addition for 2 hrs by Western blotting analysis
Procedure, shortened: (§3)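 Bax and Bcl-2 protein expression was measured in H9c2 cells pretreated with compound for 8 h, then injured with H2O2 (40 mM) for 2 h. Levels were compared with control and H2O2 model groups. Values are mean ± SEM of more than three independent experiments.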

[8] = Cardioprotective activity against hypoxia-induced apoptosis in rat H9c2 cells assessed as increase in Bcl-2 expression at 0.1 uM preincubated for 8 hrs followed by H2O2 addition for 2 hrs by Western blotting analysis; procedure, shortened: as §3
[9] = Cardioprotective activity against hypoxia-induced apoptosis in rat H9c2 cells assessed as reduction in total apoptotic cells at 0.1 uM preincubated for 8 hrs followed by H2O2 addition for 2 hrs by Annexin-V FITC/propidium iodide staining based flow cytometry
Procedure, shortened: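 After 8 h compound pretreatment, H9c2 cells got a 2 h H2O2 (40 mM) insult. They were stained with Annexin V-FITC/PI and analysed by flow cytometry, counting total apoptotic cells including necrotic cells. Values are mean ± SEM of more than three independent experiments, versus model and control groups.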

[10] = Cardioprotective activity against hypoxia-induced oxidative stress mediated inflammation in rat H9c2 cells assessed as suppression of TNF-alpha in supernatant at 0.1 uM preincubated for 8 hrs followed by H2O2 addition for 2 hrs by ELISA
Procedure, shortened: (§4)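 TNF-α, IL-6 and IL-1β in the culture supernatant were quantified with ELISA kits. H9c2 cells were pretreated with compound for 8 h, then given 2 h H2O2 (40 mM). Values are mean ± SEM of more than three independent experiments, versus the H2O2 model group.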

[11] = Cardioprotective activity against hypoxia-induced oxidative stress mediated inflammation in rat H9c2 cells assessed as suppression of IL-1beta in supernatant at 0.1 uM preincubated for 8 hrs followed by H2O2 addition for 2 hrs by ELISA; procedure, shortened: as §4
[12] = Cardioprotective activity against hypoxia-induced oxidative stress mediated inflammation in rat H9c2 cells assessed as suppression of IL-6 in supernatant at 0.1 uM preincubated for 8 hrs followed by H2O2 addition for 2 hrs by ELISA; procedure, shortened: as §4
H9c2 [13] = test: Increase in No level in rat H9c2 cells at 0.1 uM preincubated for 8 hrs followed by H2O2 addition for 2 hrs by ELISA
Procedure, shortened: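 NO concentration was measured in the culture supernatant of H9c2 cells. Cells were pretreated with compound for 8 h before 2 h H2O2 (40 mM) exposure. Values are mean ± SEM of more than three independent experiments, versus the model group.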

H9c2 [14] = test: Cardioprotective activity against hypoxia-induced cytotoxicity in rat H9c2 cells assessed as increase in cell viability at 1 uM preincubated for 8 hrs followed by H2O2 addition for 2 hrs by MTT assay; procedure, shortened: as §1
[15] = Cardioprotective activity against hypoxia-induced oxidative stress in rat H9c2 cells assessed as antioxidant activity by measuring reduction in MDA levels at 1 uM preincubated for 8 hrs followed by H2O2 addition for 2 hrs by spectrophotometry; procedure, shortened: as §2
[16] = Cardioprotective activity against hypoxia-induced oxidative stress in rat H9c2 cells assessed as antioxidant activity by measuring increase in SOD activity at 1 uM preincubated for 8 hrs followed by H2O2 addition for 2 hrs by spectrophotometry; procedure, shortened: as §2
[17] = Cardioprotective activity against hypoxia-induced oxidative stress in rat H9c2 cells assessed as antioxidant activity by measuring increase in catalase activity at 1 uM preincubated for 8 hrs followed by H2O2 addition for 2 hrs by spectrophotometry; procedure, shortened: as §2
[18] = Cardioprotective activity against hypoxia-induced oxidative stress mediated inflammation in rat H9c2 cells assessed as suppression of TNF-alpha in supernatant at 1 uM preincubated for 8 hrs followed by H2O2 addition for 2 hrs by ELISA; procedure, shortened: as §4
[19] = Cardioprotective activity against hypoxia-induced oxidative stress mediated inflammation in rat H9c2 cells assessed as suppression of IL-1beta in supernatant at 1 uM preincubated for 8 hrs followed by H2O2 addition for 2 hrs by ELISA; procedure, shortened: as §4
[20] = Cardioprotective activity against hypoxia-induced oxidative stress mediated inflammation in rat H9c2 cells assessed as suppression of IL-6 in supernatant at 1 uM preincubated for 8 hrs followed by H2O2 addition for 2 hrs by ELISA; procedure, shortened: as §4
[21] = Cardioprotective activity against hypoxia-induced oxidative stress in rat H9c2 cells assessed as reduction in MDA levels at 1 uM preincubated for 8 hrs followed by H2O2 addition for 2 hrs in presence of aspirin by spectrophotometry; procedure, shortened: as §2
[22] = Cardioprotective activity against hypoxia-induced oxidative stress in rat H9c2 cells assessed as antioxidant activity by measuring increase in SOD activity at 1 uM preincubated for 8 hrs followed by H2O2 addition for 2 hrs in presence of aspirin by spectrophotometry; procedure, shortened: as §2
[23] = Cardioprotective activity against hypoxia-induced oxidative stress mediated inflammation in rat H9c2 cells assessed as suppression of TNF-alpha in supernatant at 1 uM preincubated for 8 hrs followed by H2O2 addition for 2 hrs in presence of aspirin by ELISA; procedure, shortened: as §4
[24] = Cardioprotective activity against hypoxia-induced oxidative stress mediated inflammation in rat H9c2 cells assessed as suppression of IL-6 in supernatant at 1 uM preincubated for 8 hrs followed by H2O2 addition for 2 hrs in presence of aspirin by ELISA; procedure, shortened: as §4
[25] = Cardioprotective activity against hypoxia-induced oxidative stress mediated inflammation in rat H9c2 cells assessed as suppression of IL-1beta in supernatant at 1 uM preincubated for 8 hrs followed by H2O2 addition for 2 hrs in presence of aspirin by ELISA; procedure, shortened: as §4
[26] = Cardioprotective activity against hypoxia-induced oxidative stress in rat H9c2 cells assessed as reduction in MDA levels at 1 uM preincubated for 8 hrs followed by H2O2 addition for 2 hrs in presence of leonurine by spectrophotometry; procedure, shortened: as §2
[27] = Cardioprotective activity against hypoxia-induced oxidative stress in rat H9c2 cells assessed as antioxidant activity by measuring increase in SOD activity at 1 uM preincubated for 8 hrs followed by H2O2 addition for 2 hrs in presence of leonurine by spectrophotometry; procedure, shortened: as §2
[28] = Cardioprotective activity against hypoxia-induced oxidative stress mediated inflammation in rat H9c2 cells assessed as suppression of TNF-alpha in supernatant at 1 uM preincubated for 8 hrs followed by H2O2 addition for 2 hrs in presence of leonurine by ELISA; procedure, shortened: as §4
[29] = Cardioprotective activity against hypoxia-induced oxidative stress mediated inflammation in rat H9c2 cells assessed as suppression of IL-6 in supernatant at 1 uM preincubated for 8 hrs followed by H2O2 addition for 2 hrs in presence of leonurine by ELISA; procedure, shortened: as §4
[30] = Cardioprotective activity against hypoxia-induced oxidative stress mediated inflammation in rat H9c2 cells assessed as suppression of IL-1beta in supernatant at 1 uM preincubated for 8 hrs followed by H2O2 addition for 2 hrs in presence of leonurine by ELISA; procedure, shortened: as §4

Measured: Activity

COc1cc(C(=O)OCCCCNC(=N)N)cc(OC)c1OC(=O)CCNC(=O)c1ccccc1O
active: H9c2 [1]

COc1cc(C(=O)OCCCCNC(=N)N)cc(OC)c1OC(=O)CCNC(=O)c1ccccc1OC(C)=O
active: H9c2 [2] | [3] | [4] | [5] | [6] | [7] | [8] | [9] | [10] | [11] | [12] | H9c2 [13]

COc1cc(C(=O)OCCCCNC(=N)N)cc(OC)c1O
active: H9c2 [14] | [15] | [16] | [17] | [18] | [19] | [20] | [21] | [22] | [23] | [24] | [25]

CC(=O)Oc1ccccc1C(=O)O
active: H9c2 [14] | [15] | [16] | [17] | [18] | [19] | [20] | [26] | [27] | [28] | [29] | [30]
